Results from ChEMBL document CHEMBL4400542, “Epidermal Growth Factor Receptor-Targeted Multifunctional Photosensitizers for Bladder Cancer Imaging and Photodynamic Therapy” (J Med Chem, 2019).
Active and inactive are the calls of the source. The rule behind the calls is not given here.

Tests used:
T-24 [1] = assay: Photo-activated cytotoxicity against human T24 cells assessed as reduction in cell viability preincubated for 24 hrs followed by 1 J/cm2 light irradiation and measured after 48 hrs formulated with 2% pluronic F-127 solution by MTT assay; type: functional, cell-based; details: T-24, light or radiation study
In short: (§1)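 Cells plated at 10k per well, allowed 24 h to adhere, then PS added in two-fold dilutions from 1 µM top for 24 h. Irradiated at 665 nm, 1.0 J/cm2 at 3.2 mW/cm2. Viability by MTT 48 h after PDT: about 2 h incubation, formazan dissolved in DMSO, absorbance at 570 nm.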

[2] = Induction of singlet oxygen generation in deaerated toluene at 670 nm assessed as rate of singlet decay by femtosecond transient absorption spectroscopy; type: functional
T-24 [3] = assay: Photo-activated cytotoxicity against human T24 cells assessed as reduction in cell viability preincubated for 24 hrs followed by 1 J/cm2 light irradiation and measured after 48 hrs formulated with 1% tween 80 solution by MTT assay; type: functional, cell-based; details: T-24, light or radiation study; in short: as §1
[4] = molecular target: Epidermal growth factor receptor (Homo sapiens) (UniProt P00533); assay: Inhibition of EGFR autophosphorylation at Ty1068 in human T24 cells at 1 uM followed by PDT and measured after 24 hrs by Western blot analysis; type: cell-based
Chain of Epidermal growth factor receptor (Homo sapiens) (P00533 whole entry): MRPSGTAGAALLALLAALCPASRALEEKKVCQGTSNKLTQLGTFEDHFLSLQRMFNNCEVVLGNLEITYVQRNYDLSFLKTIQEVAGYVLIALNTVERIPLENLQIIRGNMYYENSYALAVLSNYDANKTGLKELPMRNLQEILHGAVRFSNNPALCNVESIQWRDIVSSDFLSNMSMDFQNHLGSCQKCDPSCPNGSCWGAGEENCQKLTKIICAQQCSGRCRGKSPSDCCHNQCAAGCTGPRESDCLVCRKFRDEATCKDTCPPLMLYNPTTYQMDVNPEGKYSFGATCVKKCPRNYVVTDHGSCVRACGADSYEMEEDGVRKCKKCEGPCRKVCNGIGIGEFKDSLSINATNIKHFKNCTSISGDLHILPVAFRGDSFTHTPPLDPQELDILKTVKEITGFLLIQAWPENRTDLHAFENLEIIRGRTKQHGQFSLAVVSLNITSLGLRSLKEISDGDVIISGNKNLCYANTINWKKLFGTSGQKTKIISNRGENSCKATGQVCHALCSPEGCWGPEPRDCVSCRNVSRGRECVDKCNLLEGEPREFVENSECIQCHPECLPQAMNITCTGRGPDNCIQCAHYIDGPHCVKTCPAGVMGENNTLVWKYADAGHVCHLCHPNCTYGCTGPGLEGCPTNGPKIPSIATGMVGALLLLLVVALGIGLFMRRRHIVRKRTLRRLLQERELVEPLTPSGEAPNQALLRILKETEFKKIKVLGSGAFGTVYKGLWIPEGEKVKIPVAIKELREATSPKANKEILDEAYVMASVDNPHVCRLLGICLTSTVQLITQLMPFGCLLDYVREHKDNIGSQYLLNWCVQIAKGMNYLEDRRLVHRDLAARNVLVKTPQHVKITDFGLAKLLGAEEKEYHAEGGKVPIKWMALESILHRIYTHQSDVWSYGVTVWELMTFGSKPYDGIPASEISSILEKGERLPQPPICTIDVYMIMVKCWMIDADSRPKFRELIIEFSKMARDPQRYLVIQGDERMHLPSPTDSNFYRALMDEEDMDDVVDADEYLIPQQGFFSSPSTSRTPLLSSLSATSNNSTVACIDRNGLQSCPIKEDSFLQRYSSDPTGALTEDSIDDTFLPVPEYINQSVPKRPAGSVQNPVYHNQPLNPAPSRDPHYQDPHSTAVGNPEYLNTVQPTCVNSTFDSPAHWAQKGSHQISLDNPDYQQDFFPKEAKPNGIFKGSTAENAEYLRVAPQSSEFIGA

[5] = Drug uptake in human T24 cells assessed as increase in gray value intensity at 1 uM pretreated for 24 hrs followed by compound washout and measured after 4 hrs by Hoechst 33342 staining based fluorescence microscopy; type: ADME, cell-based; details: t-24, 4 h
In short: (§2)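 Cells pre-incubated 24 h with free erlotinib before PS addition. Legend describes PS at 1 uM or erlotinib at 3 uM for 4 h, then three warm PBS washes. Imaged by fluorescence microscopy; grey value per field normalized to cell count, triplicate wells, each imaged in triplicate.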

[6] = Drug uptake in human UM-UC-3 cells assessed as increase in gray value intensity at 1 uM pretreated for 24 hrs followed by compound washout and measured after 4 hrs by Hoechst 33342 staining based fluorescence microscopy; type: ADME, cell-based; details: umuc3, 4 h; in short: as §2
[7] = Drug accumulation in lysosomes of human T24 cells at 500 nM formulated with 1% tween 80 solution after 24 hrs by lysosphere green based fluorimetry; type: ADME, subcellular, Lysosome; details: t-24, 24 h, 0.5 µM
[8] = Drug accumulation in lysosomes of human UM-UC-3 cells at 500 nM formulated with 2% pluronic F-127 solution after 24 hrs by lysosphere green based fluorimetry; type: ADME, subcellular, Lysosome; details: umuc3, 24 h, 0.5 µM
[9] = Drug accumulation in human T24 cells at 500 nM formulated with 1% tween 80 solution after 24 hrs by CARY-fluorimetry; type: ADME, cell-based; details: t-24, 24 h, 0.5 µM
[10] = Drug uptake in human UM-UC-3 cells assessed as increase in gray value intensity at 500 nM after 48 hrs in presence of gleevec by Hoechst 33342 staining based fluorescence microscopy; type: ADME, cell-based; details: umuc3, 24 h, 0.5 µM, in the assay text read “after 24 hrs” for “after 48 hrs”
In short: (§3)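 Cells plated at 100k per well, grown to 80% confluency, refreshed, then incubated 24 h with PS at 500 nM with or without Gleevec 5 µM. Washed twice with PBS, Hoechst 33342 added, imaged by fluorescence microscopy; grey value normalized to cell number, triplicate groups and images.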

[11] = Drug uptake in human UM-UC-3 cells assessed as increase in gray value intensity at 500 nM after 48 hrs in absence of gleevec by Hoechst 33342 staining based fluorescence microscopy; type: ADME, cell-based; details: umuc3, 24 h, 0.5 µM, in the assay text read “24 hrs” for “48 hrs”; in short: as §3
[12] = Stability at -20 degC for 2 months; type: physicochemical; details: 1461 h
In short: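 Formulated PS stored at -4 °C or -20 °C for two months; checked for precipitation and pH change.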

[13] = Drug accumulation in mitochondria of human UM-UC-3 cells at 500 nM formulated with 1% tween 80 solution after 24 hrs by mitotracker red based fluorimetry; type: ADME; details: umuc3, 24 h, 0.5 µM
[14] = Stability at -4 degC for 2 months; type: physicochemical; details: 1461 h
In short: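 Photosensitizer formulations in Tween80 or Pluronic F-127 were stored at -4 °C, alongside a -20 °C set, for two months. Stability was judged by visible precipitation and change in pH.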

UMUC3 [15] = assay: Induction of oxidative stress in human UM-UC-3 cells assessed as increase in ROS production at 1 uM in presence of 1 J/cm2 light irradiation and measured at 20 min post light exposure by DCFDA-fluorescence based assay relative to control; type: functional
In short: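 UMUC3 cells at 10k per well; after 24 h, PS added at 1 µM for 24 h (Tween80 formulation). DCFDA 1 µM for 20 min, fluorescence read (ex 492, em 517). Then 665 nm light, 1 J total at 3.2 mW/cm2, and read again. No-DCFDA background subtracted; 0.05% H2O2 control wells.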

[16] = Drug accumulation in lysosomes of human UM-UC-3 cells at 500 nM formulated with 1% tween 80 solution after 24 hrs by lysosphere green based fluorimetry; type: ADME, subcellular, Lysosome; details: umuc3, 24 h, 0.5 µM
[17] = molecular target: Epidermal growth factor receptor (Homo sapiens) (UniProt P00533); assay: Inhibition of EGFR autophosphorylation at Ty1068 in human UM-UC-3 cells at 1 uM followed by PDT and measured after 24 hrs by Western blot analysis; type: cell-based
UMUC3 [18] = assay: Induction of apoptosis in human UM-UC-3 cells assessed as increase in apoptotic cells at 1 uM in absence of light by Annexin V/propidium iodide-staining based flow cytometry; type: cell-based; details: umuc3, 1 µM
[19] = Drug accumulation in human UM-UC-3 cells at 500 nM formulated with 2% pluronic F-127 solution after 24 hrs by CARY-fluorimetry; type: ADME, cell-based; details: umuc3, 24 h, 0.5 µM
[20] = Drug accumulation in lysosomes of human T24 cells at 500 nM formulated with 2% pluronic F-127 solution after 24 hrs by lysosphere green based fluorimetry; type: ADME, subcellular, Lysosome; details: t-24, 24 h, 0.5 µM
[21] = Drug accumulation in mitochondria of human T24 cells at 500 nM formulated with 1% tween 80 solution after 24 hrs by mitotracker red based fluorimetry; type: ADME; details: t-24, 24 h, 0.5 µM
UMUC3 [22] = assay: Photo-activated cytotoxicity against human UM-UC-3 cells assessed as reduction in cell viability preincubated for 24 hrs followed by 1 J/cm2 light irradiation and measured after 48 hrs formulated with 2% pluronic F-127 solution by MTT assay; type: functional, cell-based; details: UMUC3, light or radiation study; in short: as §1
[23] = Drug accumulation in mitochondria of human T24 cells at 500 nM formulated with 2% pluronic F-127 solution after 24 hrs by mitotracker red based fluorimetry; type: ADME; details: t-24, 24 h, 0.5 µM
T-24 [24] = assay: Induction of apoptosis in human T24 cells assessed as increase in apoptotic cells at 1 uM in absence of light by Annexin V/propidium iodide-staining based flow cytometry; type: cell-based; details: t-24, 1 µM
[25] = Drug accumulation in human T24 cells at 500 nM formulated with 2% pluronic F-127 solution after 24 hrs by CARY-fluorimetry; type: ADME, cell-based; details: t-24, 24 h, 0.5 µM
UMUC3 [26] = assay: Photo-activated cytotoxicity against human UM-UC-3 cells assessed as reduction in cell viability preincubated for 24 hrs followed by 1 J/cm2 light irradiation and measured after 48 hrs formulated with 1% tween 80 solution by MTT assay; type: functional, cell-based; details: UMUC3, light or radiation study; in short: as §1
[27] = molecular target: Epidermal growth factor receptor (Homo sapiens) (UniProt P00533); assay: Inhibition of EGFR autophosphorylation at Ty1068 in human UM-UC-3 cells at 100 nM followed by PDT and measured after 24 hrs by Western blot analysis; type: cell-based
[28] = Drug accumulation in human UM-UC-3 cells at 500 nM formulated with 1% tween 80 solution after 24 hrs by CARY-fluorimetry; type: ADME, cell-based; details: umuc3, 24 h, 0.5 µM

Compound	IC50 (T-24 [1])	K [2]	IC50 (T-24 [3])	inhibition [4]	Drug uptake [5]	Drug uptake [6]	Drug uptake [7]	Drug uptake [8]	Drug uptake [9]	Drug uptake [10]	Drug uptake [11]	Stability [12]	Drug uptake [13]	Stability [14]	fold change (FC) (UMUC3 [15])	Drug uptake [16]	inhibition [17]	Activity (UMUC3 [18])	Drug uptake [19]	Drug uptake [20]	other results
CCC1=C(C)c2cc3[nH]c(cc4nc(c5c6[nH]c(cc1n2)c(C)c6C(=O)C5)[C@@H](CCC(=O)OC)[C@@H]4C)c(C)c3C(C)OCc1cccc(I)c1 (stereo partly specified)	178 nM	1 ×10⁹ /s	73.7 nM	inactive	Active	Active	Active	Active	Active	Active	Active	Stable	Active	Stable	2.5	Active	inactive	Non-Toxic	Active	Active	Drug uptake [21]: Active; IC50 (UMUC3 [22]): 200 nM; Drug uptake [23]: Active; Activity (T-24 [24]): Non-Toxic; Drug uptake [25]: Active; IC50 (UMUC3 [26]): 95.2 nM; inhibition [27]: Active; Drug uptake [28]: Active
CCC1=C(C)c2cc3[nH]c(cc4nc(c5c6[nH]c(cc1n2)c(C)c6C(=O)C5)[C@@H](CCC(=O)NCc1cccc(I)c1)[C@@H]4C)c(C)c3C(C)OCc1cccc(C#Cc2cccc(Nc3ncnc4cc(OCCOC)c(OCCOC)cc34)c2)c1 (stereo partly specified)	1260 nM	1.2 ×10¹⁰ /s	1030 nM	Active	Active	Not Active	Active	Active	Active	Not Active	Not Active	Stable	Active	Stable	0.9	Active	Active	Non-Toxic	Active	Active	Drug uptake [21]: Active; IC50 (UMUC3 [22]): 326 nM; Drug uptake [23]: Active; Activity (T-24 [24]): Non-Toxic; Drug uptake [25]: Active; IC50 (UMUC3 [26]): 608 nM; inhibition [27]: Active; Drug uptake [28]: Active
